CR mimetic SO: reduction of superoxide in aged yeast, primary screen, HTS. S. cerevisiae aged cells, superoxide DHE fluorescence; hits give low values. superoxide response (% of plate mean), % at 10 µM. 0.18% of 330,000 active;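 active = superoxide response under a set limit, about three screen SD below normal, cut at about 65% in these data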;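 also: yeast aged for seven days with compound at 30 °C before DHE staining; 100% = average MFI of all compound-treated wells on the plate with controls excluded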
TRPC4 PAM: positive allosteric modulators of TRPC4, primary screen, cell-based, mouse TRPC4beta, HEK293 mu-opioid, Fluo-4 calcium. DAMGO EC20, Fluo-4 Ca2+ flux; hits give high values. B-score at 10 µM. Short transient receptor potential channel 4 (Mus musculus), Q9QUQ5. 0.42% of 310,000 active;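 active = B-score of calcium response area above 5 SD of library B-scores, with initial fluorescence ratio within 5 SD of library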;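 also: B-score of integrated fluorescence ratio over time as area under calcium response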
TRPC4 agonist: activators of mouse TRPC4 channel, primary screen, Fluo4 calcium, HEK293 TRPC4beta/mu-opioid cells | Fluo4 calcium fluorescence; hits give high values | AID 2237, 2010 | Short transient receptor potential channel 4 (Mus musculus), Q9QUQ5 | B-score at 10 µM | 0.49% of 310,000 active;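 active = B-score above 5 SD of library B-scores, and initial fluorescence ratio not above library mean plus 5 SD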;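 also: positive B-score marks a calcium rise read as TRPC4 activation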
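System – HEK293 cells stably co-expressing mouse TRPC4beta and mu-opioid receptor · Signal – Fluo4 calcium-sensitive dye fluorescence, kinetic, 1 Hz baseline · Benchmarks – buffer (low) and maximal DAMGO (high) · Read-out – B score of integrated fluorescence ratio per well · Incubation – dye loading 45 min room temperature, 110 s kinetic read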
TRPC6 inh: mouse TRPC6 channel inhibitors, primary screen, cell-based, HEK293, membrane potential dye. 1.1% of 310,000 active. Short transient receptor potential channel 6 (Mus musculus), Q61143. B-score at 10 µM. ACh-evoked depolarization; hits give low values;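 active = B-score under library mean minus 3 SD, initial fluorescence not abnormally high, positive integrated signal ratio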;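 also: B-score derived from integrated fluorescence ratio over the kinetic read; more negative B-score means stronger inhibition of depolarization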
Target sequence (Q61143 whole entry, looked up): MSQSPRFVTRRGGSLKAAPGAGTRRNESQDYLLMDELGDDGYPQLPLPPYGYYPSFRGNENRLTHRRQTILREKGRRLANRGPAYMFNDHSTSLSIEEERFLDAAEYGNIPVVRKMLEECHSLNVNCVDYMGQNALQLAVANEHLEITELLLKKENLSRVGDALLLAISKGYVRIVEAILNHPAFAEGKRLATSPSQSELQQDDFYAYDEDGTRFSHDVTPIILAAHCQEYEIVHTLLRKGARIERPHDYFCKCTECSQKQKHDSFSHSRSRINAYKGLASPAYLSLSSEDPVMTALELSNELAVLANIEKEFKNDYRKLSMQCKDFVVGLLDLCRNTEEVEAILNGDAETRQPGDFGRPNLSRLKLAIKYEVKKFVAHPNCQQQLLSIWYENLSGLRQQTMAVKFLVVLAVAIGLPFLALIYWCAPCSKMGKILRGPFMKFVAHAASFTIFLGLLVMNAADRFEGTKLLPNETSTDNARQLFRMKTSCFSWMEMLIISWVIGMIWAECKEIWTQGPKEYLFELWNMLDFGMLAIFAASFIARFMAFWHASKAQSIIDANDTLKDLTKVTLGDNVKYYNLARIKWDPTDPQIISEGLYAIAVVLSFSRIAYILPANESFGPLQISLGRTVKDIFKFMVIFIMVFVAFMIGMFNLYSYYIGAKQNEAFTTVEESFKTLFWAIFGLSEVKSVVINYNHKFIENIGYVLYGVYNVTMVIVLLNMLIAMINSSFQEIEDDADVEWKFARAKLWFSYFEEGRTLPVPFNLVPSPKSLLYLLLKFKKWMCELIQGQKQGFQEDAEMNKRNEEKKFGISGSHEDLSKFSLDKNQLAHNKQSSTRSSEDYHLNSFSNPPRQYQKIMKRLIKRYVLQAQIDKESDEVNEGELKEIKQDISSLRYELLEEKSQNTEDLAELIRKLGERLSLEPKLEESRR
TRPC4 inh: inhibitors of mouse TRPC4 channel, primary screen, Fluo4 calcium, HEK293 TRPC4beta/mu-opioid cells. DAMGO-evoked Fluo4 calcium flux; hits give low values. Short transient receptor potential channel 4 (Mus musculus), Q9QUQ5. AID 2247, 2010. B-score at 10 µM. 0.39% of 300,000 active;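 active = B-score over 3 SD under the library average, no early fluorescence shift, positive overall ratio signal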
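Assay system: HEK293 cells with stable TRPC4beta plus mu-opioid receptor expression; Probe or stimulus: DAMGO in two steps, submaximal then maximal; Dosing: single-point compound dosing; Measured by: Fluo4 calcium-dye fluorescence, kinetic read; Read-out basis: B score from integrated Fluo4 fluorescence ratio.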
TRPC6 activator: mouse TRPC6 channel activators, primary screen, cell-based, HEK293, membrane potential dye; HEK293-TRPC6 membrane potential dye fluorescence; hits give high values; AID 2550, 2010; Short transient receptor potential channel 6 (Mus musculus), Q61143; B-score at 10 µM; 0.13% of 310,000 active;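 active = B-score of the integrated fluorescence ratio above library mean plus 3 SD, and starting fluorescence ratio within library mean plus 5 SD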;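 also: higher score means more depolarization so channel activation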
TRPC4 sel inh 2: mouse TRPC4 off-target activity of TRPC6 inhibitors, second screen. inhibition, % at 10 µM. AID 2776. shares compounds with TRPC6 inh. HEK293 TRPC4/MOR, membrane potential dye fluorescence; channel activated by saturating DAMGO dose. 42% of 920 active;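 active = compounds whose fluorescence signal differed from control wells by over 3 SD, either direction, in both duplicate plates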
TRPC4 spec: mouse TRPC4 modulation by TRPC6 hits, confirmation, selectivity assay for TRPC6 inhibitor project, cell-based, HEK293 TRPC4/mu-opioid, membrane potential dye; 61% of 920 active; membrane potential fluorescence; shares compounds with TRPC6 inh; AID 2777, 2010; activity change, negative = inhibition, % at 10 µM;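 active = rise or fall in signal beyond 3 SD of buffer-only wells in both replicate plates, either sign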;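 also: integrated kinetic ratio of fluorescence range over baseline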
HEK293 MPD ctr 2-1: nonspecific membrane potential effects, parental HEK293, confirmation, counter-screen for TRPC6 inhibitor project, cell-based, second counter screen. AID 2779, 2010. signal change vs control, % at 10 µM. 31% of 920 active. parental HEK293 membrane potential dye fluorescence; maximal acetylcholine challenge after compound addition. shares compounds with TRPC6 inh;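 active = membrane potential signal moving either way by over 3 SD of the maximum-effect control, in both duplicate plates, meaning non-specific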
HEK293 MPD ctr-1: membrane potential modulation in parental HEK293, confirmation, counter-screen for TRPC6 inhibitor project, cell-based. parental HEK293 membrane potential dye fluorescence. shares compounds with TRPC6 inh. 60% of 920 active. membrane potential signal change, % at 10 µM;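 active = membrane potential signal shifting up or down by more than 3 SD of buffer-only wells, on both duplicate plates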
HEK293 MPD ctr-2: parental HEK293 membrane potential modulation, confirmation, counter-screen for TRPC6 modulator project, cell-based; 51% of 2,400 active; membrane potential signal change, % at 10 µM; membrane potential dye fluorescence; shares compounds with TRPC6 inh;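 active = membrane potential signal moves up or down beyond 5 SD from buffer-only wells, on both duplicate plates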
HEK293 MPD ctr 2-2: parental HEK293 nonspecific activity of TRPC6 modulators, second screen | shares compounds with TRPC6 inh | membrane potential dye fluorescence; after compound, maximal acetylcholine stimulation | inhibition, % at 10 µM | 14% of 2,400 active;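 active = membrane potential signal drops by more than 5 SD from the mean control signal, in both duplicate plates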;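 also: plate controls were acetylcholine ECmax control wells for no effect and buffer only wells for full effect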
TRPC4 ctr mod: TRPC4 modulation by TRPC6 hit compounds, confirmation, selectivity assay for TRPC6 modulator project, cell-based, HEK293 TRPC4/mu-opioid, membrane potential dye, mouse. 69% of 2,400 active. membrane potential fluorescence. AID 488927, 2010. shares compounds with TRPC6 inh. percent change from control (negative = decrease, positive = increase), % at 10 µM;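 active = membrane potential signal moved up or down beyond 5 SD of buffer control wells, in both duplicate plates, actives on both sides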;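 also: plate controls were assay buffer wells for no effect and DAMGO maximal-effect wells for full effect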
TRPC4 ctr inh 2: mouse TRPC4 off-target activity of TRPC6 modulators, second screen. shares compounds with TRPC6 inh. HEK293 TRPC4/mu-opioid, membrane potential dye fluorescence; stimulated with maximal-effect DAMGO. inhibition, % at 10 µM. 55% of 2,400 active. AID 488928;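 active = drop in membrane potential signal beyond 5 SD of the control wells in both duplicate plates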;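 also: TRPC4 counter screen for TRPC6 hits run under conditions tuned for TRPC6 not TRPC4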
TRPC6 inh conf: mouse TRPC6 channel inhibitors, confirmation, HEK293 cells, membrane potential dye, duplicate | shares compounds with TRPC6 inh | ACh-evoked depolarization | inhibition, % at 10 µM | 43% of 3,300 active | AID 488960, 2010;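 active = fluorescence ratio falls more than 5 SD below the full-stimulation control mean, in both duplicate runs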;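 also: integrated fluorescence ratio of peak minus minimum over baseline after agonist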
TRPC6 act confirm: mouse TRPC6 channel activators, confirmation, HEK293 cells, membrane potential dye, duplicate | shares compounds with TRPC6 inh | HEK293-TRPC6 membrane potential dye fluorescence, FDSS | activation, % at 10 µM | 11% of 2,800 active | AID 488961, 2010;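 active = ratio signal rise beyond 5 SD above unstimulated control wells' mean, seen in both duplicate runs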;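 also: plate controls were buffer EC0 wells for no effect and acetylcholine ECmax response for full effect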
Numbers without * were called inactive; i = inactive; nt = no result shown. In the library only some 2.3% were active in any assay of this set; here they are far more common.

SMILES	CR mimetic SO	TRPC4 PAM	TRPC4 agonist	TRPC6 inh	TRPC4 inh	TRPC6 activator	TRPC6 inh conf	others
CC(=O)c1ccc(OCCCC(=O)N2CCN(S(=O)(=O)c3ccc(C(C)C)cc3)CC2)cc1	82	i	i	-9.2*	i	i	i	TRPC4 sel inh 2=i;TRPC4 spec=-0.4%*;HEK293 MPD ctr 2-1=i;HEK293 MPD ctr-1=1.7%*
COc1ccc2nc3cccc(OC)c3nc2c1	67	i	i	i	i	i	nt
CCOC(=O)c1cc2c(=O)n3ccccc3nc2n(CCCOC)c1=NC(=O)C(C)(C)C	104	i	i	-5.9*	i	i	50%*	HEK293 MPD ctr-2=-195%*;HEK293 MPD ctr 2-2=i;TRPC4 ctr mod=-27%*;TRPC4 ctr inh 2=56%*;TRPC6 act confirm=i
O=C(CC1(O)C(=O)Nc2ccccc21)c1ccccc1O (centres undefined)	104	i	i	i	i	i	nt
Cc1cc(C)n(-c2nc(SCC(=O)O)c3c4c(sc3n2)COC(C)(C)C4)n1	109	i	i	i	i	i	nt
O=S(=O)(c1cccc2nonc12)N1CCN(c2ccccc2F)CC1	105	i	i	i	i	i	nt
